# Bioassay records deposited in PubChem BioAssay by Broad Institute.
# INS-1E rescue: protection of INS-1E cells from cytokine death, primary screen, ATP luminescence, single point | INS-1E cytokine-induced death, 48 h; normalised: neutral wells 0, positive control 100 | protection from cytokine-induced ATP loss, % at 10 µM | actives 0.1% (n = 20,000);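 active means mean replicate protection from cytokine-induced ATP loss at least 50% and at least 75% of replicates each reaching 50%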
#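 Test system: INS-1E rat cells | Quantity: 8000 cells per well | Medium: Phenol-red-free RPMI with 5% fetal bovine serum | Reagent: Cytokine cocktail of IFN-γ, TNF-α and IL-1β | Doses: One compound concentration, pin transfer | Timing: 48 h co-treatment, 10 min post-lysis read | Technique: Luminescent ATP assay (CellTiter-Glo)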
# T cruzi HTS: inhibitors of intracellular Trypanosoma cruzi, primary screen, cell-based, plate reader, single point, set 2. AID 651903, 2012. actives 4.9% (n = 22,000). activity score (inhibition), % at 5.01 µM. intracellular Trypanosoma cruzi in host cells; in the data active means activity score above about 55%;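 further: parasites and compound incubated about four days before reading; 0% = median of neutral control wells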
# YB-1 expression: inhibitors of YB-1 gene expression, primary screen, cell-based, fluorescence; U2OS, qRT-PCR YB-1 vs CDIP delta delta Cp, 16 h; hits give high values; zero = DMSO, each unit about twofold; delta delta Cp (YB-1 minus CDIP) (test concentration not listed); actives 0.37% (n = 30,000);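 active means delta delta Cp rounded down to an integer at or above 3, about 3 SD of DMSO wells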;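 further: higher means less YB-1 transcript or more CDIP transcript relative to DMSO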
# The depositor's hits bear a star; u = inconclusive; x = no result shown. This is one part of a sample in which hits are shown more often than they occur.
SMILES,INS-1E rescue,T cruzi HTS,YB-1 expression
COc1ccc(NC(=O)Nc2ccc3c(c2)CC(=O)N([C@H](C)CO)C[C@@H](C)[C@@H](CN(C)Cc2ccc(Oc4ccccc4)cc2)O3)cc1,-22.4,71.7*,0.0711
C[C@@H]1CN([C@H](C)CO)C(=O)c2cccc(NS(=O)(=O)c3ccc(F)cc3)c2O[C@@H]1CN(C)S(=O)(=O)c1ccc(F)cc1,1.9,16.3,-0.416
C[C@@H]1CN([C@H](C)CO)C(=O)Cc2cc(NC(=O)Nc3ccc(C(F)(F)F)cc3)ccc2O[C@@H]1CN(C)Cc1ccc(C(F)(F)F)cc1,-65.4,68.0*,0.141
C[C@@H]1CCCCO[C@@H](CN(C)C(=O)C2CCCCC2)[C@@H](C)CN([C@H](C)CO)C(=O)c2cc(NC(=O)Nc3ccc(C(F)(F)F)cc3)ccc2O1,-24.7,77.2*,0.00148
CC(=O)C1C(=O)[C@@H]2[C@H]3c4c[nH]c5cccc(c45)C[C@H]3C(C)(C)N2C1=O (stereo partly drawn),x,x,0.272
C[C@@H]1CN([C@@H](C)CO)C(=O)c2cccc(NC(=O)Nc3ccc4c(c3)OCO4)c2O[C@@H]1CN(C)C(=O)Nc1ccc(C(F)(F)F)cc1,3.5,-27.9,-0.00905
C/C1=C/CC(=O)C(C)C[C@H]2OC(=O)[C@H](C)C2[C@@H](O)C1 (stereo partly drawn),x,x,-0.284
C[C@@H]1CN([C@H](C)CO)C(=O)Cc2cc(NC(=O)Nc3cccc4ccccc34)ccc2O[C@H]1CN(C)Cc1ccc(C(F)(F)F)cc1,-53.8,58.7*,0.0267
C[C@@H]1CN([C@H](C)CO)C(=O)Cc2cc(NC(=O)Nc3ccc(C(F)(F)F)cc3)ccc2O[C@@H]1CN(C)Cc1ccc(C(=O)Nc2ccccc2N)cc1,-10.8,83.4*,-0.193
C[C@@H]1CN([C@H](C)CO)C(=O)c2cccc(NC(=O)CCCCCC(=O)Nc3ccccc3N)c2O[C@@H]1CN(C)S(=O)(=O)c1ccc(Cl)cc1,0.5,u,0.243
C[C@H](CO)N1C[C@H](C)[C@H](CN(C)Cc2ccc(C(F)(F)F)cc2)Oc2ccc(NC(=O)Nc3ccc(C(F)(F)F)cc3)cc2CC1=O,-69.3,72.1*,0.0497
C[C@@H]1CN([C@@H](C)CO)C(=O)c2cccc(NC(=O)c3nc4ccccc4s3)c2O[C@@H]1CN(C)S(=O)(=O)c1ccc(Cl)cc1,-58.2,55.2,0.0831
CC(C)NC(=O)Nc1ccc2c(c1)CC(=O)N([C@@H](C)CO)C[C@H](C)[C@H](CN(C)Cc1ccc(C(F)(F)F)cc1)O2,8.1,-2.8,-0.106
C[C@@H]1CCCCO[C@@H](CN(C)Cc2ccc(Cl)c(Cl)c2)[C@@H](C)CN([C@H](C)CO)C(=O)c2cc(NC(=O)Nc3ccccc3)ccc2O1,-5.2,77.9*,0.0635
C[C@H]1CN([C@@H](C)CO)C(=O)c2cc(NC(=O)Nc3ccc(C(F)(F)F)cc3)ccc2O[C@@H]1CN(C)Cc1ccc(Cl)c(Cl)c1,-52.3,10.9,0.137
Cc1noc(C)c1NC(=O)Nc1ccc2c(c1)C(=O)N([C@H](C)CO)C[C@H](C)[C@H](CN(C)Cc1ccc3c(c1)OCO3)OCCCC[C@@H](C)O2,-2.9,-23.6,0.0776
NC(=S)/N=C1\CCCCC1=C1CCCCC1,x,x,0.154
C[C@@H]1CN([C@H](C)CO)C(=O)Cc2cc(NC(=O)Nc3ccc(F)cc3)ccc2O[C@H]1CN(C)Cc1ccc(C(F)(F)F)cc1,-65.0,72.9*,0.319
O=C(NO)c1cccc(C(=O)N/N=C/c2cccc3ccccc23)c1,17.1,-20.5,-0.0518
[N-]=[N+]=NCc1ccccc1C[C@@]1(C(=O)NCCN2CCOCC2)N=C(c2ccc(OCCCO)cc2)O[C@@H]1c1ccccc1,x,x,-0.274
C[C@H]1CN([C@@H](C)CO)C(=O)c2cccc(NC(=O)c3cnccn3)c2O[C@H]1CN(C)Cc1ccc(C(=O)Nc2ccccc2N)cc1,-20.9,67.5*,-0.495
C[C@H]1CN([C@@H](C)CO)C(=O)c2cccc(NC(=O)c3cnccn3)c2O[C@@H]1CN(C)Cc1ccc(C(=O)Nc2ccccc2N)cc1,-14.1,u,-0.181
COc1ccc(NC(=O)Nc2ccc3c(c2)CC(=O)N([C@H](C)CO)C[C@H](C)[C@H](CN(C)Cc2ccc(C(=O)Nc4ccccc4N)cc2)O3)cc1,45.0,u,-0.0243
COc1cc(C2NCCS2)cc(OC)c1OC (stereo not drawn),x,x,-0.549
COC(=O)c1cccc(N=C(N)N=C(N)N)c1,x,x,0.556
Cc1ccc(O)c(/C=N/NC(=O)CCCCCC(=O)O)c1,-8.4,0.9,-0.0869
C[C@H]1CN([C@@H](C)CO)C(=O)Cc2cc(NC(=O)Nc3cccc4ccccc34)ccc2O[C@H]1CN(C)Cc1ccc(C(F)(F)F)cc1,-80.5,72.8*,0.282
O=C(CCC(=O)N(Cc1ccccc1)Cc1ccccc1)Nc1ccc(F)cc1,x,x,0.25
